# High-throughput results (PubChem)
# This is a sample that favours compounds with a hit; in the whole collection about 2.3% have one here.
# TRPC4 act = TRPC4 (mouse) channel activation; Q9QUQ5; HEK293 TRPC4beta/mu-opioid, Fluo4 calcium fluorescence; stronger effect = higher value; B-score at 10 µM; actives 0.49% (n = 310,000); AID 2237;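 active = B-score above 5 SD of library B-scores, and initial fluorescence ratio not above library mean plus 5 SD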;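 note: positive B-score marks a calcium rise read as TRPC4 activation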
# Target sequence (Q9QUQ5 whole entry, looked up): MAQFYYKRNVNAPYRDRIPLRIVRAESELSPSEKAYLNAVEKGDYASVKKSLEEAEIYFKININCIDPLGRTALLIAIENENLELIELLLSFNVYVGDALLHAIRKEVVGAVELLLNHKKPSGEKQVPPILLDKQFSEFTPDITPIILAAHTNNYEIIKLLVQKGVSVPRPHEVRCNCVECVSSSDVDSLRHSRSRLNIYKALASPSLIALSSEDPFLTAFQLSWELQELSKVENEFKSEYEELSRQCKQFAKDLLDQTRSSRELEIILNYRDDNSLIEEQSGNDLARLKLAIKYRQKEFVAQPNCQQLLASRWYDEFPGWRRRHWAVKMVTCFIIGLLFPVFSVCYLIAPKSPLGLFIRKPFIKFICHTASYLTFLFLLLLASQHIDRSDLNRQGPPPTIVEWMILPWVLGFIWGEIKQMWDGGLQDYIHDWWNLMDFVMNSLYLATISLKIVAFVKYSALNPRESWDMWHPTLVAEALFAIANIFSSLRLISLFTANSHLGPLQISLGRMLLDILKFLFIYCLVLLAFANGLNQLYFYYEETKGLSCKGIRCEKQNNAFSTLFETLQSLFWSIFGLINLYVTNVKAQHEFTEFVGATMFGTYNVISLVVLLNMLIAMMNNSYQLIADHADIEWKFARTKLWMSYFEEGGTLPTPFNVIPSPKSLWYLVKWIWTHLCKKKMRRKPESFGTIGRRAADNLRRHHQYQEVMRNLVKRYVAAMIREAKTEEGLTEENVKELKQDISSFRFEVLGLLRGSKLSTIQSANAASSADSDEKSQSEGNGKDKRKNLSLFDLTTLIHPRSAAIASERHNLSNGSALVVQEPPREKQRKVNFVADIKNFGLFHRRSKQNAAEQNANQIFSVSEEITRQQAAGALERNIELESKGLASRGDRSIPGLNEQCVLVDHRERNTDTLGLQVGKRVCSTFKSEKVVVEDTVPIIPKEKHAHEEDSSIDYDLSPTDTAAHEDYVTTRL
#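 Assay system – TRPC4beta and mu-opioid receptor HEK293 stable cells · Measured by – Fluo4 fluorescence, kinetic · Schedule – dye loading 45 min room temperature, 110 s kinetic read · Read-out – B-scored integrated calcium fluorescence ratio · Controls – buffer and maximal DAMGO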
# TRPC6 inh = blocks the mouse TRPC6 cation channel; Q61143; HEK293-TRPC6, membrane potential dye, ACh-evoked depolarization; stronger effect = lower value; B-score at 10 µM; actives 1.1% (n = 310,000); AID 2553;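 active = B-score under library mean minus 3 SD, initial fluorescence not abnormally high, positive integrated signal ratio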;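 note: B-score derived from integrated fluorescence ratio over the kinetic read; more negative B-score means stronger inhibition of depolarization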
# TRPC6 activator = activates the mouse TRPC6 cation channel. HEK293-TRPC6 membrane potential dye fluorescence; stronger effect = higher value. B-score at 10 µM. AID 2550. Q61143. actives 0.13% (n = 310,000);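 active = B-score of the integrated fluorescence ratio above library mean plus 3 SD, and starting fluorescence ratio within library mean plus 5 SD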;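 note: higher score means more depolarization so channel activation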
# TRPC4 potent = allosteric potentiators of mouse TRPC4 channel. B-score at 10 µM. actives 0.42% (n = 310,000). HEK293 TRPC4beta/mu-opioid, DAMGO EC20, Fluo-4 Ca2+ flux; stronger effect = higher value. Q9QUQ5;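 active = B-score of calcium response area above 5 SD of library B-scores, with initial fluorescence ratio within 5 SD of library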;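 note: B-score of integrated fluorescence ratio over time as area under calcium response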
# TRPC4 block = TRPC4 (mouse) channel inhibition; Q9QUQ5; HEK293 TRPC4beta/mu-opioid, DAMGO-evoked Fluo4 calcium flux; stronger effect = lower value; B-score at 10 µM; actives 0.39% (n = 300,000);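 active = B-score over 3 SD under the library average, no early fluorescence shift, positive overall ratio signal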
#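 Assay system: HEK293 cells with stable TRPC4beta plus mu-opioid receptor expression. Dosing: single dose. Measured by: Fluo4 Ca2+ flux fluorescence. Also added: DAMGO in two steps, submaximal then maximal. Read-out: B score from integrated Fluo4 fluorescence ratio.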
# TRPC4 spec 2 = second selectivity test of TRPC6 inhibitors: effect on mouse TRPC4; shares compounds with TRPC6 inh; HEK293 TRPC4/MOR, membrane potential dye fluorescence; channel activated by saturating DAMGO dose; inhibition, % at 10 µM; actives 42% (n = 920); AID 2776;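 active = compounds whose fluorescence signal differed from control wells by over 3 SD, either direction, in both duplicate plates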
# TRPC4 spec = tests whether TRPC6 inhibitors also affect mouse TRPC4; activity change, negative = inhibition, % at 10 µM; HEK293 TRPC4/mu-opioid, membrane potential fluorescence; AID 2777; actives 61% (n = 920); shares compounds with TRPC6 inh;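 active = rise or fall in signal beyond 3 SD of buffer-only wells in both replicate plates, either sign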;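 note: integrated kinetic ratio of fluorescence range over baseline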
# HEK293 MPD ctr 2-1 = parental HEK293 nonspecific activity of TRPC6 inhibitors, second screen | shares compounds with TRPC6 inh | parental HEK293 membrane potential dye fluorescence; maximal acetylcholine challenge after compound addition | signal change vs control, % at 10 µM | actives 31% (n = 920);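 active = membrane potential signal moving either way by over 3 SD of the maximum-effect control, in both duplicate plates, meaning non-specific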
# HEK293 MPD ctr-1 = parental HEK293 nonspecific activity of TRPC6 inhibitors. actives 60% (n = 920). parental HEK293 membrane potential dye fluorescence. AID 2780. membrane potential signal change, % at 10 µM. shares compounds with TRPC6 inh;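 active = membrane potential signal shifting up or down by more than 3 SD of buffer-only wells, on both duplicate plates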
# HEK293 MPD ctr-2 = checks TRPC6 modulator effects in parental HEK293 cells; AID 488924; shares compounds with TRPC6 inh; membrane potential signal change, % at 10 µM; actives 51% (n = 2,400); membrane potential dye fluorescence;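 active = membrane potential signal moves up or down beyond 5 SD from buffer-only wells, on both duplicate plates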
# HEK293 MPD ctr 2-2 = parental HEK293 nonspecific activity of TRPC6 modulators, second screen; membrane potential dye fluorescence; after compound, maximal acetylcholine stimulation; shares compounds with TRPC6 inh; inhibition, % at 10 µM; actives 14% (n = 2,400); AID 488926;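 active = membrane potential signal drops by more than 5 SD from the mean control signal, in both duplicate plates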;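 note: plate controls were acetylcholine ECmax control wells for no effect and buffer only wells for full effect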
# TRPC4 ctr mod = tests whether TRPC6 modulators also affect mouse TRPC4; shares compounds with TRPC6 inh; HEK293 TRPC4/mu-opioid, membrane potential fluorescence; percent change from control (negative = decrease, positive = increase), % at 10 µM; actives 69% (n = 2,400);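 active = membrane potential signal moved up or down beyond 5 SD of buffer control wells, in both duplicate plates, actives on both sides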;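 note: plate controls were assay buffer wells for no effect and DAMGO maximal-effect wells for full effect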
# TRPC4 ctr inh 2 = second selectivity test of TRPC6 modulators against mouse TRPC4 | shares compounds with TRPC6 inh | HEK293 TRPC4/mu-opioid, membrane potential dye fluorescence; stimulated with maximal-effect DAMGO | inhibition, % at 10 µM | actives 55% (n = 2,400) | AID 488928;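 active = drop in membrane potential signal beyond 5 SD of the control wells in both duplicate plates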;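 note: TRPC4 counter screen for TRPC6 hits run under conditions tuned for TRPC6 not TRPC4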
# TRPC6 block conf = confirmation of mouse TRPC6 inhibitors | actives 43% (n = 3,300) | AID 488960 | HEK293-TRPC6, membrane potential dye, ACh-evoked depolarization | shares compounds with TRPC6 inh | inhibition, % at 10 µM;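 active = fluorescence ratio falls more than 5 SD below the full-stimulation control mean, in both duplicate runs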;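 note: integrated fluorescence ratio of peak minus minimum over baseline after agonist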
# TRPC6 act conf = confirmation of mouse TRPC6 activators | actives 11% (n = 2,800) | HEK293-TRPC6 membrane potential dye fluorescence, FDSS | activation, % at 10 µM | shares compounds with TRPC6 inh | AID 488961;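 active = ratio signal rise beyond 5 SD above unstimulated control wells' mean, seen in both duplicate runs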;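 note: plate controls were buffer EC0 wells for no effect and acetylcholine ECmax response for full effect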
# * marks the source's active call; other numbers are inactive results; i = inactive; · = no result shown.
SMILES,TRPC4 act,TRPC6 inh,TRPC6 activator,TRPC4 potent,TRPC4 block,HEK293 MPD ctr-2,HEK293 MPD ctr 2-2,TRPC4 ctr mod,TRPC4 ctr inh 2,TRPC6 block conf,TRPC6 act conf,others
CCN(c1ccccc1)S(=O)(=O)c1ccc(C(=O)N(CCCN(C)C)c2nc3c(C)cccc3s2)cc1,i,i,i,i,i,·,·,·,·,·,·,
CCn1cc(/C=C(\NC(=O)c2ccccc2F)C(=O)NCCCn2ccnc2)c2ccccc21,i,i,i,i,i,·,·,·,·,·,·,
N#Cc1c(Cl)nsc1NC(=O)c1ccccc1,i,-5.3*,i,i,i,256%*,i,101%*,80%*,71%*,·,
CCOCCCN(C(=O)c1snc(C(N)=O)c1N)C(C(=O)NC1CCCC1)c1ccc(F)cc1 (centres undefined),i,i,i,i,i,·,·,·,·,·,·,
CN1CCN(c2ccc(NC(=O)COc3ccc4ccccc4c3)cc2)CC1,i,i,i,i,i,·,·,·,·,·,·,
Cc1ccc(NCc2nnc(SCCN3CCCCC3)n2CC2CCCO2)c(C)c1 (centres undefined),i,-5.7*,i,i,i,i,i,16%*,35%*,41%*,i,
CCN1CCCC1CNC(=O)c1ccc(Sc2ccccc2Cl)c([N+](=O)[O-])c1 (centres undefined),i,-7.1*,i,i,i,i,i,i,44%*,42%*,i,
COc1ccccc1CNCC(=O)Nc1ccc(C(F)(F)F)cc1,i,-5.2*,i,i,i,i,i,i,42%*,i,i,
COC(=O)Nc1ccc2c(c1)N(C(=O)CCCl)c1ccccc1S2,i,i,i,i,i,·,·,·,·,·,·,
CCN(CC)S(=O)(=O)c1cccc(C(=O)Nc2cccc(C)c2)c1,i,-5.1*,i,i,i,i,i,8.0%*,i,i,i,
CC(SCC(=O)NC(C)C1CC2CCC1C2)C(=O)O (centres undefined),i,i,i,i,i,·,·,·,·,·,·,
CCOc1ccc(Br)cc1/C=N/O,i,-5.9*,16*,i,-6*,124%*,i,22%*,i,58%*,132%*,
NS(=O)(=O)c1ccc(NC(=O)Nc2ccc3c(c2)OCO3)cc1,i,i,i,i,i,·,·,·,·,·,·,
COC(=O)c1ccc(/C=N/OCC(=O)NC2CCCCCCC2)cc1,i,-9.1*,i,i,i,·,·,·,·,i,·,TRPC4 spec 2=i;TRPC4 spec=3.9%*;HEK293 MPD ctr 2-1=i;HEK293 MPD ctr-1=3.9%*
CCc1cccc(NS(=O)(=O)c2ccc3c(c2)NC(=O)CC(=O)N3)c1,i,i,i,i,i,·,·,·,·,·,·,
CCOC(=O)Nc1ccc2c(c1)N(C(=O)OC)c1ccccc1CC2,i,i,i,i,i,·,·,·,·,·,·,
O=C(NCC1CCN(c2ccc(S(=O)(=O)N3CCOCC3)cc2)CC1)c1ccc(Cl)cc1,i,-5.5*,i,i,i,i,i,i,i,52%*,i,
Cc1[nH]n(-c2ccc([N+](=O)[O-])cc2)c(=O)c1/C=N/N1CCOCC1,i,i,i,i,i,·,·,·,·,·,·,
COc1cc(NC(=O)CSCC(=O)Nc2cccc(C(F)(F)F)c2)c(Cl)cc1Cl,i,-7.3*,i,i,i,·,·,·,·,i,i,TRPC4 spec 2=i;TRPC4 spec=i;HEK293 MPD ctr 2-1=i;HEK293 MPD ctr-1=i
Cn1c(-c2ccc3c(c2)OCO3)cnc1NCc1cccc(Cl)c1,i,-7.9*,i,i,i,·,·,·,·,i,i,TRPC4 spec 2=46%*;TRPC4 spec=i;HEK293 MPD ctr 2-1=i;HEK293 MPD ctr-1=i
CN1CCc2c1nc1ccccc1c2NC(=O)CN1CCCC1,i,-6.5*,i,i,i,-278%*,i,-46%*,46%*,i,i,
CCc1ccc(-c2nc(CN3CCC(C(=O)NCCN(CC)c4ccccc4)CC3)c(C)o2)cc1,i,-5.6*,i,i,i,i,i,i,62%*,i,i,
Cc1cccc(C)c1Nc1c(-c2ccc(N3CCOCC3)cc2)nc2ncccn12,i,-8*,i,i,i,-123%*,56%*,-28%*,97%*,76%*,i,
Cc1ccc(C2C(C#N)=C(N)Oc3cc(N)ccc32)cc1 (centres undefined),i,i,13*,i,i,i,i,i,i,i,i,
O=C(O)C1=C[C@H](c2ccc3c(c2)OCO3)C[C@H](OCc2ccc(CO)cc2)O1,i,i,i,i,i,·,·,·,·,·,·,
CCN(CC)S(=O)(=O)c1ccc(N2CCCCC2)c(NC(=O)C2=COCCO2)c1,i,-6*,14*,i,i,178%*,i,33%*,i,88%*,154%*,
Cc1onc(-c2ccccc2)c1C(=O)NNC(=S)NC(=O)c1ccc(Cl)cc1Cl,375*,-5.8*,i,i,i,96%*,i,36%*,36%*,i,·,
CCOC(=O)C1(CCOc2ccccc2)CCN(Cc2ccc(CO)o2)CC1,i,i,i,i,i,·,·,·,·,·,·,
